Structures are written as SMILES. The source made the active and inactive calls.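 The calls were made as follows, unless noted: active = viability at or below 10% of carrier control in both of two separate runs; inconclusive = viability at or below 10% in only one of the two runs; inactive = the rest.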

Test [1] is described as follows: Her2 expression decrease, cell viability multiplex – SKBR3 breast tumor cells, AlphaScreen, ATP viability, primary screen (AID 461;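 active = Her2 level under about 52% in both replicate screens, with viability over 70% of control, limit read from the data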;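 as to Her2 level: lower value means less Her2 protein in the cells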;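 as to viability: percent of carrier control wells set as 100% viability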). The following applies: SKBR3 Her2 protein level, 18-24 h, measured here: SKBR3 viability, ATP luminescence, at 10 µM.
The target in test [2] is Receptor tyrosine-protein kinase erbB-2 (Homo sapiens) (UniProt P04626). Described as above. The conditions noted are these: 18-24 h, at 10 µM, stronger effect = lower value.
Test [3] in a line: reduced viability of SK-BR-3 breast cancer cells – cell-based, 24 h, human, pilot screen (AID 572).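 Also: compound exposure lasted between 18 and 24 h rather than exactly 24 h; 100% = carrier-treated control wells.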 The following applies: SK-BR-3 viability, CellTiter-Glo luminescence, at 10 µM, stronger effect = lower value. Background: ATP-based viability assays read luminescence as a measure of living cells.
Test [4] in a line: HUVEC growth inhibition – cell-based, human, primary screen (AID 575;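 active = viability at or below 30% in both replicate assays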;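 also: 100% = median of untreated cell wells with 0.1% DMSO on each plate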). The conditions noted are these: HUVEC proliferation, CellTiter-Glo luminescence, 72 h; at 10 µM; stronger effect = lower value. The method, boiled down: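 Test system: primary human umbilical vein endothelial cells. Quantity: 1250 cells/well. Compound: single 10 µM dose, 0.1% DMSO, from 5x medium stock. Timing: 72 h treatment at 37 °C. Detection: ATP-based CellTiter-Glo luminescent read. Benchmarks: vehicle and MePR control wells. Format: 384-well plates coated with collagen.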

The nature of test [5]: H69AR cell proliferation blockers – human, duplicate replicates, primary screen (AID 580;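 active = viability at or under a set limit in both replicates, limit being median viability minus 3 SD, cut at about 48% in these data, passing the limit was not always enough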;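 also: 100% = mean luminescence of untreated wells and 0% = no signal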). The conditions noted are these: H69AR lung tumor cells viability, ATP luminescence, 72 h; at 10 µM; stronger effect = lower value.
The nature of test [6]: MRP1 drug-resistance reversers in H69AR cells – cell-based, doxorubicin co-treatment, pilot screen (AID 601;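 active = viability loss from added drug above about 55%, and viability with drug at most 40%, in both replicates, limit read from the data, passing the limit was not always enough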). The conditions noted are these: CellTiter-Glo, 72 h, at 10 µM; for differential viability (reversal): stronger effect = higher value.
A short description of test [7]: yeast transport mutant growth inhibition pilot in 384-well plates, post-Golgi transport modulator project (AID 636; in the data active = inhibition above about 31%). The conditions noted are these: absorbance 615 nm, about 18 h, stronger effect = higher value.
The nature of test [8]: growth suppression of yeast trafficking mutant, preliminary HTS, modulators of trafficking downstream of Golgi apparatus project, 1536-format plate, OD 615 nm (AID 637; in the data active = inhibition above about 30%). The conditions noted are these: yeast transport mutant growth, absorbance 615 nm, 18 h; stronger effect = higher value.
Setting [9] is: H69AR cells + 2 uM doxorubicin, measured here: viability with 2 uM doxorubicin, stronger effect = lower value.
Setting [10] is: H69AR cells, compound alone cytotoxicity.

Sequence of Receptor tyrosine-protein kinase erbB-2 (Homo sapiens) (P04626 whole entry, looked up): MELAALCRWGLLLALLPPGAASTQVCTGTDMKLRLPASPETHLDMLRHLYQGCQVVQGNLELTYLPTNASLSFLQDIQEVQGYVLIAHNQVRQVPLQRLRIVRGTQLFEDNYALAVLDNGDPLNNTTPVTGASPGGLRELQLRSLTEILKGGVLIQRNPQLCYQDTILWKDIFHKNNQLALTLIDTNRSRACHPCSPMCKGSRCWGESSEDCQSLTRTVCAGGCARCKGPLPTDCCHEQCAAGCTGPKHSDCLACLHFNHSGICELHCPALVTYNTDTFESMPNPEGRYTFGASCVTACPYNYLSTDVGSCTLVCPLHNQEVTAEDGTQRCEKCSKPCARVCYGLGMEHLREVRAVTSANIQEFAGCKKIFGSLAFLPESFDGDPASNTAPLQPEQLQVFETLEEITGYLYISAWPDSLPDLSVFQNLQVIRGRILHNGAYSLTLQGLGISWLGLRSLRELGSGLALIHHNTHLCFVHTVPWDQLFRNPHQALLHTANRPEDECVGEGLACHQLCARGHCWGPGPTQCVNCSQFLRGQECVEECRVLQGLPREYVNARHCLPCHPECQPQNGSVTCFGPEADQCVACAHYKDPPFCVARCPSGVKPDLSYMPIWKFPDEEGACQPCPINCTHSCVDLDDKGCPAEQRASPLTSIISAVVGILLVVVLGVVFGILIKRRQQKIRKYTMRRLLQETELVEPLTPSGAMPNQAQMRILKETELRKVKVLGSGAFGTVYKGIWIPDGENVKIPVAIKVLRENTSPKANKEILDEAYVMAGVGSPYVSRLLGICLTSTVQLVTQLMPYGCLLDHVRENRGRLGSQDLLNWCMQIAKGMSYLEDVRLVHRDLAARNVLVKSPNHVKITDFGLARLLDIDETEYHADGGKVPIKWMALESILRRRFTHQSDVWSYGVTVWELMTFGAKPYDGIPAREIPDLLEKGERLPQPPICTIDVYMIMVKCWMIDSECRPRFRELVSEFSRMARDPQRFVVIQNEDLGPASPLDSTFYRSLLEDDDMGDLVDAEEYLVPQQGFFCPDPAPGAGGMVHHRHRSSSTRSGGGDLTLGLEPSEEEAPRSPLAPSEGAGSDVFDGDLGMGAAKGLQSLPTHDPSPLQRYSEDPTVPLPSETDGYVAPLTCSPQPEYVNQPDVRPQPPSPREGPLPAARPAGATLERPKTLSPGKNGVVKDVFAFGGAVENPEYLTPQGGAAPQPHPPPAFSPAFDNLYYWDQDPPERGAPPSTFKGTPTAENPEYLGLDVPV

Take `CC1CCc2cc(F)cc3c(O)c(C(=O)NCC4CCCO4)c(=O)n1c23` (stereo not given): the viability (as a rule, a read-out of living cells in per cent, often relative to untreated cells) is 93.5% in test [1]; 93.5% (inactive) in test [3]; 80.8% (inactive) in test [4]; 85.6% (inactive) in test [5]; 94.2% in test [6] (setting [9]); 85.6% in test [6] (setting [10]). Also, the Her2 level in test [2] was 94% (inactive). Besides, in test [6] (H69AR cells + 2 uM doxorubicin), the differential viability (reversal) is -8.57% (inactive). Further, the inhibition (as a rule, the change of the read-out against control, counted positive when it falls) in test [7] is 0.66% (inactive); in test [8], -9.84% (inactive).

As to `COc1ccccc1N1CC(C(=O)Nc2cccc(C(=O)O)c2)CC1=O` (stereo not given), the viability in test [1] is 98%; in test [3] it was 98% (inactive); in test [4] it was 95.4% (inactive); in test [5], 94.1% (inactive); in test [6] (setting [9]), 99.6%; in test [6] (setting [10]), 94.1%. Besides, the Her2 level in test [2] is 103% (inactive). For the same molecule, the differential viability (reversal) in test [6] (H69AR cells + 2 uM doxorubicin) was -5.46% (inactive). Further, the inhibition in test [7] was 3.07% (inactive); in test [8] it was -7.58% (inactive).

Regarding `CCOC(=O)N1CCN(c2c(NCC3CCN(Cc4cccc(C)c4)CC3)c(=O)c2=O)CC1`, the viability in test [1] is 102%; in test [3], 102% (inactive); in test [4], 81.7% (inactive); in test [5], 107% (inactive); in test [6] (setting [9]), 92.2%; in test [6] (setting [10]) it was 107%. For the same molecule, in test [2], the Her2 level was 89.5% (inactive). Besides, in test [6] (H69AR cells + 2 uM doxorubicin), the differential viability (reversal) is 15% (inactive). Besides, the inhibition in test [7] was -2% (inactive); in test [8] it was 2.95% (inactive).

On to `CCn1c(=O)cc(SCC(=O)NCCN2CCN(Cc3ccccc3)CC2)c2ccccc21`, for which the viability was 89% in test [1]; 89% (inactive) in test [3]; 80.5% (inactive) in test [4]; 84.4% (inactive) in test [5]; 77.3% in test [6] (setting [9]); 84.4% in test [6] (setting [10]). Further, in test [2], the Her2 level is 89.5% (inactive). Further, in test [6] (H69AR cells + 2 uM doxorubicin), the differential viability (reversal) was 7.1% (inactive). Also, the inhibition in test [7] was -4.47% (inactive); in test [8] it was -3.09% (inactive).

Turning to `Cc1c(C(=O)O)oc2ccc(S(=O)(=O)NCCC3=CCCCC3)cc12`, the viability was 100% in test [1]; 100% (inactive) in test [3]; 95.9% (inactive) in test [4]; 101% (inactive) in test [5]; 94.3% in test [6] (setting [9]); 101% in test [6] (setting [10]). For the same molecule, the Her2 level in test [2] was 98.5% (inactive). The differential viability (reversal) in test [6] (H69AR cells + 2 uM doxorubicin) is 6.48% (inactive). Also, the inhibition in test [7] was -3.16% (inactive); in test [8], -9.52% (inactive).

`Cc1cc(C)cc(NC(=O)CCNS(=O)(=O)c2ccc3c(c2)oc(=O)n3C)c1`: the viability in test [1] was 118%; in test [3] it was 118% (inactive); in test [4] it was 95.8% (inactive); in test [5] it was 94.9% (inactive); in test [6] (setting [9]), 97%; in test [6] (setting [10]) it was 94.9%. Moreover, the Her2 level in test [2] was 112% (inactive). In addition, in test [6] (H69AR cells + 2 uM doxorubicin), the differential viability (reversal) was -2.07% (inactive). For the same molecule, the inhibition in test [7] is -6.16% (inactive); in test [8] it was 1.75% (inactive).

With `CN(Cc1ccccc1)Cc1c[nH]c2ccccc12`, the viability in test [1] was 87%; in test [3], 87% (inactive); in test [4] it was 79.7% (inactive); in test [5], 89.8% (inactive); in test [6] (setting [9]), 96.3%; in test [6] (setting [10]), 89.8%. The Her2 level in test [2] was 96.5% (inactive). Further, in test [6] (H69AR cells + 2 uM doxorubicin), the differential viability (reversal) was -6.54% (inactive). The inhibition in test [7] was -4.61% (inactive); in test [8] it was -1.5% (inactive).

For `CCOCCCNC(=O)C1CCN(C(=O)Nc2ccc(Cl)cc2)CC1`, the viability is 103% in test [1]; 103% (inactive) in test [3]; 94.7% (inactive) in test [4]; 102% (inactive) in test [5]; 90.8% in test [6] (setting [9]); 102% in test [6] (setting [10]). Further, the Her2 level in test [2] was 92.5% (inactive). In test [6] (H69AR cells + 2 uM doxorubicin), the differential viability (reversal) is 10.9% (inactive). In addition, the inhibition is -5% (inactive) in test [7] and -1% (inactive) in test [8].

With `CCn1c(SCc2nc3ccccc3c(=O)[nH]2)nnc1-c1cccnc1`, the viability in test [1] is 84.5%; in test [3] it was 84.5% (inactive); in test [4], 104% (inactive); in test [5], 95.2% (inactive); in test [6] (setting [9]) it was 90.9%; in test [6] (setting [10]), 95.2%. In addition, in test [2], the Her2 level was 98% (inactive). In test [6] (H69AR cells + 2 uM doxorubicin), the differential viability (reversal) was 4.33% (inactive). In addition, the figures for the inhibition in test [7] and in test [8] were -0.13% (inactive) and -0.16% (inactive), respectively.

On to `COC(=O)c1cc(-c2c(C)oc3cc(O)ccc3c2=O)c(C)o1`, for which the viability is 100% in test [1]; 100% (inactive) in test [3]; 91.3% (inactive) in test [4]; 84.9% (inactive) in test [5]; 91.1% in test [6] (setting [9]); 84.9% in test [6] (setting [10]). Further, in test [2], the Her2 level is 90.5% (inactive). The differential viability (reversal) in test [6] (H69AR cells + 2 uM doxorubicin) is -6.25% (inactive). Moreover, the figures for the inhibition in test [7] and in test [8] were -4.94% (inactive) and -1.27% (inactive), respectively.

The record behind these values is PubChem BioAssay.
